An excerpt weighted towards active compounds, which were near 2.6% of everything screened.
V1aR counter: counter-screen for oxytocin receptor agonists: human V1a receptor agonists. P37288. activation, % at 3 µM. 320,000 tested, 0.25% active. CHO-V1R cells, Fluo-8 calcium fluorescence, agonist mode; 0% DMSO, 100% 3 nM vasopressin;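 active means activation above the mean activation of all tested compounds plus 3 SD, per screening run, cut at about 20% in these data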;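 further: signal is peak over basal fluorescence ratio across a 100 second FLIPR read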
Target sequence (P37288 whole entry, looked up): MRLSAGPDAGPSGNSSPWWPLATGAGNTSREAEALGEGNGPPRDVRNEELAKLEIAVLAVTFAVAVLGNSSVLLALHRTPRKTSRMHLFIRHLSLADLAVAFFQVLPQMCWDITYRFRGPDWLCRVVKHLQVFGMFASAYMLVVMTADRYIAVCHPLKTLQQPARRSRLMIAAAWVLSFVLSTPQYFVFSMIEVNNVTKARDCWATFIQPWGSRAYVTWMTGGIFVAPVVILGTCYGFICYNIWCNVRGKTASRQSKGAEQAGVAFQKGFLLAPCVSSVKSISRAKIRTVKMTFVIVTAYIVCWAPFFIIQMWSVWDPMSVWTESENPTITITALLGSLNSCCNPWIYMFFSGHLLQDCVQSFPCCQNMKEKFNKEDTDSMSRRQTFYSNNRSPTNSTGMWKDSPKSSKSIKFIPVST
CHO parental Ca: counter-screen for OX1R antagonists: effect in parental CHO cells; parental CHO-K1, ATP-induced calcium, Fluo-8 fluorescence; inhibition, % at 5.6 µM; 330,000 tested, 0.63% active; AID 463079;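 active means inhibition above that plate's mean sample inhibition plus 3 SD, cut at about 26% in these data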;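 further: 0% = ATP-challenged DMSO wells and 100% = DMSO wells without ATP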
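Test system: untransfected parental CHO cell line. Compound: one dose, 5.6 µM nominal. Detection: intracellular calcium via Fluo-8 no-wash fluorescent dye. Measure: % inhibition. Benchmarks: ATP-challenged DMSO wells low, unchallenged DMSO wells high.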
OX1R antag-1: blocks the human orexin 1 receptor. 330,000 tested, 0.43% active. inhibition, % at 5 µM. CHO/OX1R cells, Fluo-8 calcium fluorescence, orexin A. O43613;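 active means inhibition above its plate's threshold, mean inhibition of all tested compounds on the plate plus 3 SD, cut at about 37% in these data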;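 further: 0% = orexin A challenge wells and 100% = SB-334867-A antagonist wells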
OXTR potentiator: human OXTR potentiation; CHO-OTR cells, Fluo-8 calcium fluorescence, potentiator mode; 0% = oxytocin EC15, 100% = EC100; activation, % at 3 µM; 320,000 tested, 0.061% active; AID 2445;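 active means activation above that plate's cutoff, the mean activation of tested compounds plus 3 SD, cut at about 6.6% in these data, passing the limit was not always enough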;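 further: 100% uses oxytocin at 75 nM as the full agonist control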
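Material: human OTR in CHO cells. Compound: 3.0 µM, one dose. Timing: compound 6 min at room temperature before oxytocin, 100 s read. Evaluation: % activation of max/min ratio relative to oxytocin controls. Replication: single well per compound, singlicate. Signal: Fluo-8 calcium dye fluorescence.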
OX1R antag-2: OX1R (human) antagonism; 330,000 tested, 1.8% active; OX1R-expressing cells, FRET antagonist read-out; inhibition, % at 6.6 µM; in the data active means inhibition mostly above about 38%, no sharp cut-off; inactive means mostly below about 40%;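 further: 0% = agonist challenge alone and 100% = reference antagonist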
OXTR agonist: activates the human oxytocin receptor | P30559 | CHO-OTR cells, Fluo-8 calcium fluorescence; normalized: DMSO 0%, oxytocin 100% | activation, % at 3 µM | 320,000 tested, 0.32% active;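 active means activation above the mean of all tested compounds plus 3 SD, cutoff set per screening run, cut at about 20% in these data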;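 further: peak over basal fluorescence ratio from a 100 s FLIPR kinetic read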
Active calls of the source: *; . = no result shown.

SMILES	V1aR counter	CHO parental Ca	OX1R antag-1	OXTR potentiator	OX1R antag-2	OXTR agonist
Cc1ccc(S(=O)(=O)N2Cc3ccccc3CC2C(=O)NC(C)(C)C)cc1 (centres undefined)	1	-26	-19	-4	27*	-2
C[C@@H]1NC(=O)c2cc([N+](=O)[O-])cc(I)c2OCC[C@@H](C(=O)NC(CC(=O)O)C(N)=O)NC(=O)[C@H](CCC(=O)O)NC1=O (some centres undefined)	0	-7	-2	0	62*	0
O=C(Nc1ccccc1Br)C1CCCN1S(=O)(=O)c1cccc2nsnc12 (centres undefined)	2	-25	-1	-3	56*	1
O=C(Nc1nc2cc3c(cc2s1)OCCO3)c1cccs1	-1	7	12	-7	66*	-2
CCn1c(Cc2ccc(OC)cc2)nnc1SCC(=O)N1CCN(c2ccccc2)CC1	0	-16	-31	-6	47*	-1
CSc1ccc(S(=O)(=O)NCC(=O)OCCOc2ccccc2)cc1[N+](=O)[O-]	0	21	-13	-12	54*	4
CCOc1ccccc1NC(=O)C(OC(=O)c1ccccc1O)c1ccccc1 (centres undefined)	1	-21	-17	-13	10	-1
CC(=O)c1ccc(N2CCN(C(=S)Nc3ccc(Oc4ccccc4)cc3)CC2)cc1	5	45*	52*	-14	52	6
CCCOc1ccc(C(=O)NNC(=S)NC(=O)c2cccs2)cc1	85*	64*	70*	-12	-7	79*
CC(=O)NCCC(=O)Nc1ncc(S(=O)(=O)c2ccc([N+](=O)[O-])cc2)s1	7	-7	-16	5	66*	8
CCOc1ccc(C(C)(C)C)cc1S(=O)(=O)Nc1ccncc1	0	-2	3	-8	12	1
O=c1[nH]c2cc([N+](=O)[O-])c([N+](=O)[O-])cc2[nH]c1=O	1	1	0	-8	56*	1
COc1ccc(CNC(=O)CN(C(=O)CCC(=O)Nc2ccccn2)c2ccc3c(c2)OCO3)cc1	-1	-14	-34	2	4	-1
CC(C)c1ccc(NC(=O)[C@H](NC(=O)[C@@H]2Cc3ccccc3CN2)c2ccccc2)cc1	3	-23	-22	-10	15	2
COc1ccccc1-c1cc2nc(C)cc(C)n2n1	-1	-26	11	4	62*	-1
Cc1cc(C(=O)NCCc2ccc(Cl)cc2)c2ccccc2n1	2	-15	16	-9	50*	1
O=C(c1ccc(N2CCCC2=O)cc1)N1CCN(c2ccccc2F)CC1	2	2	-12	-3	4	1
OCC[C@H]1C[C@@H](O)[C@H](O)[C@@]2(Cc3ccccc3CO2)O1	1	-8	-27	-3	12	1
COc1ccccc1CCNC(=O)CCn1c(=O)c2cccn2c2ccc(F)cc21	3	-23	-35	-5	12	1
O=C(COC(=O)c1ccccc1NC(=O)c1ccco1)Nc1ccc2c(c1)OCO2	1	-4	17	-11	72*	-1
CC(OC(=O)c1ccc2c(c1)OCCO2)C(=O)c1ccccc1 (centres undefined)	0	-17	-34	-7	15	1
O=C(CCN1CCCCO1)N1CCCC(Nc2cccc(F)c2)C1 (centres undefined)	0	-7	-14	-1	22	1
O=[N+]([O-])c1ccccc1Nc1nc(-c2cccnc2)cs1	-1	-17	0	-2	60*	-3
CCNc1nc(NC(C)C)nc(NS(=O)(=O)c2ccc(C)cc2)n1	1	-11	-22	1	7	1
Cc1ccccc1CSc1nnc(-c2cnccn2)n1C	0	-9	3	4	0	-1
SMILES	V1aR counter	CHO parental Ca	OX1R antag-1	OXTR potentiator	OX1R antag-2	OXTR agonist
CCOc1cc(N2CCOCC2)c(OCC)cc1NC(=O)c1cc(-c2ccco2)nc2ccccc12	0	8	-1	-3	37*	-1
CCCCN(C(=O)c1ccc(Br)o1)C1CCS(=O)(=O)C1 (centres undefined)	0	-11	-13	4	21	-2
CC(=O)Nc1ccc(S(=O)(=O)N2CCCC2C(=O)Nc2ccc(F)cc2)cc1 (centres undefined)	1	-5	13	-4	16	1
COc1cccc(Cn2nnc(C(=O)Nc3cc(Cl)ccc3OC)c2N)c1	3	30*	13	-6	42*	1
COc1ccc(Nc2cc(Nc3cc(OC)c(OC)c(OC)c3)ncn2)cc1	2	-12	-38	2	3	-1
O=c1cc(CN2CCN(S(=O)(=O)c3cccc(Cl)c3)CC2)c2ccc(O)cc2o1	3	7	4	-8	5	4
CSc1cc(-c2ccncc2)nc(-c2ccc(Cl)cc2)c1	1	-45	-39	-4	-6	-1
Cc1ccc(S(=O)(=O)N(C)c2ccc(OCC(=O)Nc3nc4ccccc4s3)cc2)cc1	4	15	2	-17	57*	5
O=C(CCCN1C(=O)/C(=C\c2ccccc2)SC1=S)N1CCOCC1	12	33*	46*	-11	32	14
COc1ccc2[nH]c3c(c2c1)CCN1C(=O)N([C@@H](C)C(=O)NCc2c(F)cccc2Cl)C(=O)[C@]31C	2	-11	-10	-5	24	3
O=C(C[C@H]1C[C@H](C(=O)N2CCCCC2)[C@@]2(CCc3ccccc3)c3[nH]c4cc(-c5ccco5)ccc4c3CCN2C1=O)NCCC1=CCCCC1	.	-5	-35	.	7	.
CCN1CCN(c2ccc(S(=O)(=O)N3CCCCC3)cc2NC(=O)c2cc3ccccc3o2)CC1	0	-18	-36	-5	8	0
Cc1cc(C)c2c(N)c(C(=O)N/N=C/c3ccccc3)sc2n1	0	-18	-24	-9	43*	-1
Cc1ccc(S(=O)(=O)N2CCC[C@H]2C(=O)Nc2ccccc2C)cc1	1	-20	7	-3	48*	0
Cc1cc(OCC(=O)N(C)C2CCCCC2)ccc1Cl	-1	-19	-23	-6	27	-2
O=C(CCc1nc(-c2ccccc2F)no1)Nc1ccc(Oc2ccccc2)cc1	7	39*	62*	-22	55	5
CC(=O)c1sc(NC(=O)C2CCCN2S(=O)(=O)c2ccccc2F)nc1C (centres undefined)	0	-18	37	-1	37*	1
COc1ccc(C(=O)/C=C2\Sc3ccccc3N2C)cc1	-1	-18	-5	-5	34	-1
